From article PMC5018460 (Bioorganic & medicinal chemistry letters, 2016)

Tests used:
HIV-1 IN (WT) = HIV-1 IN (WT) (Human immunodeficiency virus type 1 group M subtype B, UniProt P12497); assay: biochemical
A128T mutant HIV-1 IN = A128T mutant HIV-1 IN (Human immunodeficiency virus type 1 group M subtype B, UniProt P12497, A1275T); assay: HTRF-based aberrant IN multimerization assay, A128T mutant IN; format: biochemical
HIV-1 integrase (IN) = HIV-1 integrase (IN) (Human immunodeficiency virus type 1 group M subtype B, UniProt P12497); assay: HTRF-based LEDGF/p75-dependent integration assay; format: biochemical; details: for activity in the LEDGF/p75-dependent integration assay: at concentrations up to 100 μM
Outline: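 Homogeneous time-resolved fluorescence read-out of integration in the presence of LEDGF/p75. Reactions run in neutral buffer, so carboxylic acid test compounds are present as the carboxylate anion. The format is said to detect integrase inhibitors acting by different mechanisms.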

SMILES	IC50 (HIV-1 IN (WT))	IC50 (A128T mutant HIV-1 IN)	IC50 (HIV-1 integrase (IN))	activity in the LEDGF/p75-dependent integration assay (HIV-1 integrase (IN))
Cn1c(C(OC(C)(C)C)C(=O)O)c(-c2ccc3c(c2)CCCO3)c2ccccc21 (stereo not drawn) [Compound 5c]	16.1 ± 2 µM	16 ± 1.4 µM		
COc1ccc(-n2c(C(OC(C)(C)C)C(=O)O)c(C)c3ccccc32)cc1 (stereo not drawn) [Compound 15]			> 100 µM	failed to show any activity
Cn1c(CC(OC(C)(C)C)C(=O)O)c(-c2ccccc2)c2ccccc21 (stereo not drawn) [Compound 10]			> 100 µM	failed to show any activity
